Data from ChEMBL document CHEMBL1150419, “Structure-activity relationships of a peptide inhibitor of the human FcRn:human IgG interaction” (Bioorg Med Chem, 2008).

How the values were obtained:
[1] = target: T1, IgG receptor FcRn large subunit p51 (Homo sapiens, UniProt P55899); assay: Binding affinity to human FcRn at pH 6 by surface plasmon resonance assay
In short: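 Soluble human FcRn coupled to the dextran surface of a CM5 chip; peptide dilutions flowed over the chip. The equilibrium response at each dilution was plotted against concentration and fitted to a steady-state affinity model to give Kd.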

[2] = target: T1, IgG receptor FcRn large subunit p51; assay: Inhibition of human IgG binding to soluble human FcRn by ELISA
In short: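 Biotinylated soluble human FcRn immobilized on neutravidin plates, incubated with hIgG (3 nM, constant) and peptide at varying concentrations for 2 h at 37 °C. After washing, bound hIgG detected with peroxidase-conjugated hIgG-specific Fab fragments.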

T1 sequence (P55899 whole entry): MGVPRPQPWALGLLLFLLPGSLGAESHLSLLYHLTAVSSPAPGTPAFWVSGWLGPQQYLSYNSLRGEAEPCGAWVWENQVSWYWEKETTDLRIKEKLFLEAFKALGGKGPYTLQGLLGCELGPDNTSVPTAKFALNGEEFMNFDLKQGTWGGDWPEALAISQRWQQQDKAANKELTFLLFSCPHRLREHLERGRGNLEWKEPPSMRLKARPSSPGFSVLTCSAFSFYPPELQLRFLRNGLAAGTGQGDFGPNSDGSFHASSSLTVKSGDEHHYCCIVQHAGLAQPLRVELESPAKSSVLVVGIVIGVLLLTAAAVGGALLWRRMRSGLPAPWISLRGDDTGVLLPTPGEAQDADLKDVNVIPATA

Structure (SMILES) | Kd [1] | IC50 [2]
CC(C)C[C@H](NC(=O)CNC(=O)CNC(=O)[C@@H](Cc1ccccc1)NC(=O)[C@H](Cc1cnc[nH]1)NC(=O)CNC(=O)[C@@H](NC(=O)[C@@H](NC(=O)[C@H](Cc1ccccc1)NC(=O)[C@H](CCCN=C(N)N)NC(=O)[C@@H](N)CCC(N)=O)C(C)(C)S)[C@@H](C)O)C(=O)N[C@@H](Cc1ccc(O)cc1)C(=O)N1CCC[C@H]1C(=O)N[C@@H](CS)C(=O)N[C@@H](CC(N)=O)C(=O)NCC(=O)N1CCC[C@H]1C(=O)O | > 250 µM | 
CC(C)C[C@H](NC(=O)CNC(=O)CNC(=O)[C@H](Cc1ccccc1)NC(=O)[C@H](Cc1cnc[nH]1)NC(=O)CNC(=O)[C@@H](NC(=O)[C@H](NC(=O)[C@H](Cc1ccccc1)NC(=O)[C@@H](CCCN=C(N)N)NC(=O)[C@@H](N)CCC(N)=O)C(C)(C)S)[C@@H](C)O)C(=O)N[C@@H](Cc1ccc(O)cc1)C(=O)N1CCC[C@H]1C(=O)N[C@H](CS)C(=O)N[C@@H](CC(N)=O)C(=O)NCC(=O)N1CCC[C@H]1C(=O)O | 0.28 µM | 
CC(C)C[C@H](NC(=O)CNC(=O)CNC(=O)[C@H](Cc1ccccc1)NC(=O)[C@H](Cc1cnc[nH]1)NC(=O)CNC(=O)[C@@H](NC(=O)[C@@H](NC(=O)[C@H](Cc1ccccc1)NC(=O)[C@H](CCCNC(=N)N)NC(=O)[C@@H](N)CCC(N)=O)C(C)(C)S)[C@@H](C)O)C(=O)N[C@@H](Cc1ccc([N+](=O)[O-])cc1)C(=O)N1CCC[C@H]1C(=O)N[C@@H](CS)C(=O)N[C@@H](CC(N)=O)C(=O)NCC(=O)N1CCC[C@H]1C(=O)O | 180 µM | 
CC(C)C[C@H](NC(=O)[C@H]1CSC2C[C@@H](NC(=O)[C@H](Cc3ccccc3)NC(=O)[C@H](Cc3cnc[nH]3)NC(=O)CNC(=O)[C@@H](NC(=O)[C@H](NC(=O)[C@H](Cc3ccccc3)NC(=O)[C@@H](N)CCCNC(=N)N)C(C)(C)S)[C@@H](C)O)C(=O)N21)C(=O)N[C@@H](Cc1ccc(O)cc1)C(=O)N1CCC[C@H]1C(=O)N[C@@H](CS)C(=O)O (some centres not stated) | 0.99 µM | 
CC(C)C[C@H](NC(=O)CNC(=O)[C@@H](CC(=O)O)NC(=O)[C@H](Cc1ccccc1)NC(=O)[C@H](Cc1cnc[nH]1)NC(=O)CNC(=O)[C@@H](NC(=O)[C@@H](NC(=O)[C@H](Cc1ccccc1)NC(=O)[C@H](CCCN=C(N)N)NC(=O)[C@@H](N)CCC(N)=O)C(C)(C)S)[C@@H](C)O)C(=O)N[C@@H](Cc1ccc(O)cc1)C(=O)N1CCC[C@H]1C(=O)N[C@@H](CS)C(=O)N[C@@H](CC(N)=O)C(=O)NCC(=O)N1CCC[C@H]1C(=O)O | 0.58 µM | 
CC(C)C[C@@H](NC(=O)CNC(=O)CNC(=O)[C@@H](Cc1ccccc1)NC(=O)[C@H](Cc1cnc[nH]1)NC(=O)CNC(=O)[C@@H](NC(=O)[C@H](NC(=O)[C@H](Cc1ccccc1)NC(=O)[C@H](CCCNC(=N)N)NC(=O)[C@@H](N)CCC(N)=O)C(C)(C)S)[C@@H](C)O)C(=O)N[C@@H](Cc1ccc(O)cc1)C(=O)N1CCC[C@H]1C(=O)N[C@H](CS)C(=O)N[C@@H](CC(N)=O)C(=O)NCC(=O)N1CCC[C@H]1C(=O)O | > 250 µM | 
CC(C)C[C@H](NC(=O)c1ccc(CNC(=O)[C@H](Cc2ccccc2)NC(=O)[C@H](Cc2cnc[nH]2)NC(=O)CNC(=O)[C@@H](NC(=O)[C@@H](NC(=O)[C@H](Cc2ccccc2)NC(=O)[C@@H](N)CCCNC(=N)N)C(C)(C)S)[C@@H](C)O)cc1)C(=O)N[C@@H](Cc1ccc(O)cc1)C(=O)N1CCC[C@H]1C(=O)N[C@@H](CS)C(=O)O |  | > 125 µM
CC(C)C[C@H](NC(=O)CN(C)C(=O)CNC(=O)[C@H](Cc1ccccc1)NC(=O)[C@H](Cc1cnc[nH]1)NC(=O)CNC(=O)[C@@H](NC(=O)[C@@H](NC(=O)[C@H](Cc1ccccc1)NC(=O)[C@H](CCCN=C(N)N)NC(=O)[C@@H](N)CCC(N)=O)C(C)(C)S)[C@@H](C)O)C(=O)N[C@@H](Cc1ccc(O)cc1)C(=O)N1CCC[C@H]1C(=O)N[C@@H](CS)C(=O)N[C@@H](CC(N)=O)C(=O)NCC(=O)N1CCC[C@H]1C(=O)O |  | 0.9 µM
CC(C)C[C@H](NC(=O)Cc1cccc(NC(=O)[C@H](Cc2ccccc2)NC(=O)[C@H](Cc2cnc[nH]2)NC(=O)CNC(=O)[C@@H](NC(=O)[C@@H](NC(=O)[C@H](Cc2ccccc2)NC(=O)[C@@H](N)CCCN=C(N)N)C(C)(C)S)[C@@H](C)O)c1)C(=O)N[C@@H](Cc1ccc(O)cc1)C(=O)N1CCC[C@H]1C(=O)N[C@@H](CS)C(=O)O |  | 14 µM
CC(C)C[C@@H](C(=O)N[C@@H](Cc1ccc(O)cc1)C(=O)N1CCC[C@H]1C(=O)N[C@@H](CS)C(=O)O)N1CC[C@H](NC(=O)CNC(=O)[C@H](Cc2ccccc2)NC(=O)[C@H](Cc2cnc[nH]2)NC(=O)CNC(=O)[C@@H](NC(=O)[C@@H](NC(=O)[C@H](Cc2ccccc2)NC(=O)[C@@H](N)CCCNC(=N)N)C(C)(C)S)[C@@H](C)O)C1=O |  | 19 µM
CC(C)C[C@H](NC(=O)[C@H]1CS[C@@H]2CC[C@@H](NC(=O)[C@H](Cc3ccccc3)NC(=O)[C@H](Cc3cnc[nH]3)NC(=O)CNC(=O)[C@@H](NC(=O)[C@H](NC(=O)[C@H](Cc3ccccc3)NC(=O)[C@@H](N)CCCN=C(N)N)C(C)(C)S)[C@@H](C)O)C(=O)N12)C(=O)N[C@@H](Cc1ccc(O)cc1)C(=O)N1CCC[C@H]1C(=O)N[C@@H](CS)C(=O)O |  | 2.2 µM
CC(C)C[C@H](NC(=O)CNC(=O)CNC(=O)[C@H](Cc1ccccc1)NC(=O)[C@H](Cc1cnc[nH]1)NC(=O)CNC(=O)[C@@H](NC(=O)[C@H](CC(=O)O)NC(=O)[C@H](Cc1ccccc1)NC(=O)[C@H](CCCN=C(N)N)NC(=O)[C@@H](N)CCC(N)=O)[C@@H](C)O)C(=O)N[C@@H](Cc1ccc(O)cc1)C(=O)N1CCC[C@H]1C(=O)N[C@@H](CN)C(=O)N[C@@H](CC(N)=O)C(=O)NCC(=O)N1CCC[C@H]1C(=O)O |  | 32 µM
CC(C)C[C@H](NC(=O)CNC(=O)CNC(=O)[C@H](Cc1ccccc1)NC(=O)[C@H](Cc1cnc[nH]1)N(C)C(=O)CNC(=O)[C@@H](NC(=O)[C@@H](NC(=O)[C@H](Cc1ccccc1)NC(=O)[C@@H](N)CCCN=C(N)N)C(C)(C)S)[C@@H](C)O)C(=O)N[C@@H](Cc1ccc(O)cc1)C(=O)N1CCC[C@H]1C(=O)N[C@@H](CS)C(=O)O |  | > 250 µM
CC(C)C[C@H](NC(=O)CNC(=O)CNC(=O)[C@H](Cc1ccccc1)NC(=O)[C@H](Cc1cnc[nH]1)NC(=O)CNC(=O)[C@@H](NC(=O)[C@@H](NC(=O)[C@H](Cc1ccccc1)NC(=O)[C@@H](N)CCCN=C(N)N)C(C)(C)S)[C@@H](C)O)C(=O)N[C@@H](Cc1ccc(O)cc1)C(=O)N1CCC[C@H]1C(=O)N[C@@H](CS)C(=O)O |  | 2 µM

Results, then the compound that gave them:

Kd [1] | IC50 [2] | Structure (SMILES)
1.5 µM |  | CC(C)C[C@H](NC(=O)[C@@H](Cc1ccc(O)cc1)NC(=O)CNC(=O)[C@H](Cc1ccccc1)NC(=O)[C@H](Cc1cnc[nH]1)NC(=O)CNC(=O)[C@@H](NC(=O)[C@@H](NC(=O)[C@H](Cc1ccccc1)NC(=O)[C@H](CCCN=C(N)N)NC(=O)[C@@H](N)CCC(N)=O)C(C)(C)S)[C@@H](C)O)C(=O)N[C@@H](Cc1ccc(O)cc1)C(=O)N1CCC[C@H]1C(=O)N[C@@H](CS)C(=O)N[C@@H](CC(N)=O)C(=O)NCC(=O)N1CCC[C@H]1C(=O)O
> 250 µM |  | CC(C)C[C@H](NC(=O)CNC(=O)CNC(=O)[C@H](Cc1ccccc1)NC(=O)[C@H](Cc1cnc[nH]1)NC(=O)CNC(=O)[C@H](NC(=O)[C@H](NC(=O)[C@H](Cc1ccccc1)NC(=O)[C@H](CCCN=C(N)N)NC(=O)[C@@H](N)CCC(N)=O)C(C)(C)S)[C@@H](C)O)C(=O)N[C@@H](Cc1ccc(O)cc1)C(=O)N1CCC[C@H]1C(=O)N[C@H](CS)C(=O)N[C@@H](CC(N)=O)C(=O)NCC(=O)N1CCC[C@H]1C(=O)O
> 250 µM |  | CC(C)C[C@H](NC(=O)CNC(=O)CNC(=O)[C@H](Cc1ccccc1)NC(=O)[C@H](Cc1cnc[nH]1)NC(=O)CNC(=O)[C@@H](NC(=O)[C@H](NC(=O)[C@H](Cc1ccccc1)NC(=O)[C@H](CCCNC(=N)N)NC(=O)[C@@H](N)CCC(N)=O)C(C)(C)S)[C@@H](C)O)C(=O)N[C@@H](Cc1ccc(O)cc1)C(=O)N1CCC[C@@H]1C(=O)N[C@H](CS)C(=O)N[C@@H](CC(N)=O)C(=O)NCC(=O)N1CCC[C@H]1C(=O)O
 | 5.7 µM | CC(C)C[C@@H](C(=O)N[C@@H](Cc1ccc(O)cc1)C(=O)N1CCC[C@H]1C(=O)N[C@@H](CS)C(=O)O)N(C)C(=O)CN(C)C(=O)CNC(=O)[C@H](Cc1ccccc1)NC(=O)[C@H](Cc1c[nH]nn1)NC(=O)CNC(=O)[C@@H](NC(=O)[C@@H](NC(=O)[C@H](Cc1ccccc1)NC(=O)[C@@H](N)CCCNC(=N)N)C(C)(C)S)[C@@H](C)O
 | 26 µM | CC(C)C[C@H](NC(=O)CNC(=O)CNC(=O)[C@H](Cc1ccccc1)NC(=O)[C@H](Cc1cnc[nH]1)NC(=O)CNC(=O)[C@@H](NC(=O)[C@@H](NC(=O)[C@H](Cc1ccccc1)NC(=O)[C@H](CCCN=C(N)N)NC(=O)[C@@H](N)CCC(N)=O)C(C)(C)S)[C@@H](C)O)C(=O)N[C@@H](Cc1ccc(F)cc1)C(=O)N1CCC[C@H]1C(=O)N[C@@H](CS)C(=O)N[C@@H](CC(N)=O)C(=O)NCC(=O)N1CCC[C@H]1C(=O)O
 | 26 µM | CC(C)C[C@H](NC(=O)CNC(=O)CNC(=O)[C@H](Cc1c[nH]c2ccccc12)NC(=O)[C@H](Cc1cnc[nH]1)NC(=O)CNC(=O)[C@@H](NC(=O)[C@@H](NC(=O)[C@H](Cc1ccccc1)NC(=O)[C@H](CCCN=C(N)N)NC(=O)[C@@H](N)CCC(N)=O)C(C)(C)S)[C@@H](C)O)C(=O)N[C@@H](Cc1ccc(O)cc1)C(=O)N1CCC[C@H]1C(=O)N[C@@H](CS)C(=O)N[C@@H](CC(N)=O)C(=O)NCC(=O)N1CCC[C@H]1C(=O)O
 | 38 µM | CC(C)C[C@H](NC(=O)CN1CCC[C@@H](NC(=O)[C@H](Cc2ccccc2)NC(=O)[C@H](Cc2cnc[nH]2)NC(=O)CNC(=O)[C@@H](NC(=O)[C@@H](NC(=O)[C@H](Cc2ccccc2)NC(=O)[C@@H](N)CCCN=C(N)N)C(C)C)[C@@H](C)O)C1=O)C(=O)N[C@@H](Cc1ccc(O)cc1)C(=O)N1CCC[C@H]1C(=O)N[C@@H](C)C(=O)O
 | 1.4 µM | CC(C)C[C@H](NC(=O)[C@H]1CCCN1C(=O)CNC(=O)[C@H](Cc1ccccc1)NC(=O)[C@H](Cc1cnc[nH]1)NC(=O)CNC(=O)[C@@H](NC(=O)[C@@H](NC(=O)[C@H](Cc1ccccc1)NC(=O)[C@H](CCCNC(=N)N)NC(=O)[C@@H](N)CCC(N)=O)C(C)(C)S)[C@@H](C)O)C(=O)N[C@@H](Cc1ccc(O)cc1)C(=O)N1CCC[C@H]1C(=O)N[C@@H](CS)C(=O)N[C@@H](CC(N)=O)C(=O)NCC(=O)N1CCC[C@H]1C(=O)O
